According to ChEMBL document CHEMBL2407086, “Semisynthesis, cytotoxic activity, and oral availability of new lipophilic 9-substituted camptothecin derivatives” (ACS Med Chem Lett, 2013):

Assays:
HeLa = experiment: Cytotoxicity against human HeLa cells after 72 hrs by MTT assay; type: functional, cell-based
Summary of the method: (§1)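 Cell growth measured by MTT read-out after 72 h continuous drug exposure. IC50 values derived from at least three independent experiments.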

[1] = Effective permeability of the compound in human Caco2 cells at 50 uM after 15 to 90 mins; type: ADME, cell-based; details: Caco-2, read-out: Peff
Summary of the method: (§2)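 Caco-2 monolayers dosed at 50 μM. Transport measured in both directions, apical to basal (Pab) and basal to apical (Pba), in separate runs with and without the metabolic inhibitor sodium azide. Permeability coefficients were calculated with sink or non-sink equations. Values are means of three independent experiments.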

MOLT-4 = experiment: Cytotoxicity against human MOLT4 cells after 72 hrs by MTT assay; type: functional, cell-based; details: MOLT-4, 72 h; summary of the method: as §1
[2] = Effective permeability of the compound in human Caco2 cells at 50 uM after 15 to 90 mins in presence of sodium azide; type: ADME, cell-based; details: Caco-2, with sodium azide (concentration not stated), read-out: Peff; summary of the method: as §2
A549 = experiment: Cytotoxicity against human A549 cells after 72 hrs by MTT assay; type: functional, cell-based; details: A549, 72 h; summary of the method: as §1
PC-3 = experiment: Cytotoxicity against human PC3 cells after 72 hrs by MTT assay; type: functional, cell-based; details: PC-3, 72 h; summary of the method: as §1
MDA-MB-231 = experiment: Cytotoxicity against human MDA-MB-231 cells after 72 hrs by MTT assay; type: functional, cell-based; details: MDA-MB-231, 72 h; summary of the method: as §1
K562 [3] = experiment: Cytotoxicity against human K562 cells after 72 hrs by MTT assay; type: functional, cell-based; details: K562, 72 h; summary of the method: as §1
A2780 = experiment: Cytotoxicity against human A2780 cells after 72 hrs by MTT assay; type: functional, cell-based; details: A2780, 72 h; summary of the method: as §1
MCF7 = experiment: Cytotoxicity against human MCF7 cells after 72 hrs by MTT assay; type: functional, cell-based; details: MCF7, 72 h; summary of the method: as §1
K562 [4] = experiment: Ratio of topotecan IC50 to compound IC50 for human K562 cells; type: functional

In the case of `CC[C@@]1(O)C(=O)OCc2c1cc1n(c2=O)Cc2cc3c(CN4C(=O)c5ccccc5C4=O)c(O)ccc3nc2-1`, the IC50 (HeLa) is reported as 1270 nM.

For `CC[C@@]1(O)C(=O)OCc2c1cc1n(c2=O)Cc2cc3c(CN4C(=O)C=CC4=O)c(O)ccc3nc2-1`, the IC50 (HeLa) was greater than 5000 nM.

Work on `CC[C@@]1(O)C(=O)OCc2c1cc1n(c2=O)Cc2cc3c(CN(C)C)c(O)ccc3nc2-1` [TOPOTECAN] yielded a Papp at 50 µM [1] of 1.77 ×10⁻⁶ cm/s, an IC50 (MOLT-4) of 19 nM and a Papp at 50 µM [2] of 2.88 ×10⁻⁶ cm/s. It also gave an IC50 (A549) of 354 nM, an IC50 (PC-3) of 62 nM and an IC50 (MDA-MB-231) greater than 500 nM. The IC50 (K562 [3]) was 500 nM, the IC50 (A2780) was 33 nM and the IC50 (MCF7) was 63 nM.

`CC[C@@]1(O)C(=O)OCc2c1cc1n(c2=O)Cc2cc3c(CNC(C)=O)c(O)ccc3nc2-1` showed a Papp at 50 µM [1] of 1.17 ×10⁻⁶ cm/s, a Papp at 50 µM [2] of 1.52 ×10⁻⁶ cm/s and an IC50 (HeLa) greater than 5000 nM.

In the case of `CC[C@@]1(O)C(=O)OCc2c1cc1n(c2=O)Cc2cc3cc(O)ccc3nc2-1` [HYDROXYCAMPTOTHECIN], the Papp at 50 µM [1] is reported as 7.88 ×10⁻⁶ cm/s and the Papp at 50 µM [2] is reported as 1.01 ×10⁻⁶ cm/s.

`CC[C@@]1(O)C(=O)OCc2c1cc1n(c2=O)Cc2cc3c(CN4C(=O)C5=C(CCCC5)C4=O)c(OC)ccc3nc2-1` gave a Papp at 50 µM [1] of 4.91 ×10⁻⁶ cm/s, an IC50 (MOLT-4) of 14 nM and a Papp at 50 µM [2] of 2.58 ×10⁻⁶ cm/s. The IC50 (A549) was 226 nM, the IC50 (PC-3) was 51 nM and the “Ratio IC50” value (K562 [4]) was 5. The IC50 (MDA-MB-231) was 500 nM, the IC50 (HeLa) was 173 nM and the IC50 (K562 [3]) was 109 nM. For the same compound, the IC50 (A2780) was 28 nM and the IC50 (MCF7) was 78 nM.

Compound `CC[C@@]1(O)C(=O)OCc2c1cc1n(c2=O)Cc2cc3c(CN4C(=O)C5=C(CCCC5)C4=O)c(O)ccc3nc2-1` has an IC50 (MOLT-4) of 15 nM, an IC50 (A549) of 346 nM and an IC50 (PC-3) of 103 nM. For the same compound, the IC50 (MDA-MB-231) was greater than 500 nM, the IC50 (HeLa) was 214 nM and the IC50 (K562 [3]) was greater than 500 nM. It also gave an IC50 (A2780) of 41 nM and an IC50 (MCF7) of 159 nM.

`CC[C@@]1(O)C(=O)OCc2c1cc1n(c2=O)Cc2cc3c(CN4CCCC4=O)c(O)ccc3nc2-1` showed a Papp at 50 µM [1] of 0.48 ×10⁻⁶ cm/s, a Papp at 50 µM [2] of 1.33 ×10⁻⁶ cm/s and an IC50 (HeLa) greater than 5000 nM.

Compound `CC[C@@]1(O)C(=O)OCc2c1cc1n(c2=O)Cc2cc3ccccc3nc2-1` [CAMPTOTHECIN] has a Papp at 50 µM [1] of 7.88 ×10⁻⁶ cm/s, an IC50 (MOLT-4) of 0.04 nM and a Papp at 50 µM [2] of 1 ×10⁻⁶ cm/s. For the same compound, the IC50 (A549) was 99 nM, the IC50 (PC-3) was 78 nM and the IC50 (MDA-MB-231) was 162 nM. It also gave an IC50 (HeLa) of 24 nM, an IC50 (K562 [3]) of 31 nM and an IC50 (A2780) of 13 nM. For the same compound, the IC50 (MCF7) was 26 nM.
